Experimental data published in the EternaBench riboswitch data.

System: MS2 coat protein
Assay: apparent Kd, MS2 coat protein; higher = weaker binding; RNA-MaP array; FMN 200 µM where present
Procedure, shortened: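 On Illumina sequencing-chip clusters, designs were transcribed by stalled E. coli RNA polymerase and titrated with SNAP-549-labelled MS2 coat protein (0.7 or 1.5 nM, doubling to 3 µM), without and then with constant ligand, in 100 mM Tris-HCl pH 7.5, 80 mM KCl, 4 mM MgCl2, BSA, DTT, yeast tRNA and Tween-20. Apparent Kd is the median of filtered per-cluster curve fits to green signal normalised to red-channel RNA signal and control-cluster median Fmax.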

[1] = designed as: OFF switch for flavin mononucleotide, no ligand
[2] = ligand present: flavin mononucleotide, designed as: OFF switch for flavin mononucleotide
[3] = designed as: ON switch for flavin mononucleotide, no ligand
[4] = ligand present: flavin mononucleotide, designed as: ON switch for flavin mononucleotide

## GUUGGGUGUCAUGUCGCACAUGAGGAUCACCCAUGUAGGAGGUAGGAUAUCCACGAGAAACAAGCGGAGAAGGGCCAUUAGCGU
[1]
  apparent Kd: 27.9 nM
[2]
  apparent Kd: 31.3 nM

## GUUGUAUUAAGUUCAUACUAUAUGAUAGAAGGUGAAAGAUAGACAUGAGGAUCACCCAUGUAAUUCAAGGAUAUGUAGUUACUC
[3]
  apparent Kd: 28.4 nM
[4]
  apparent Kd: 20.4 nM

## GUUUACCGAGGAUAUACAUGAGGAUCACCCAUGUUCCUAAUAAACAUCGGUUCAGCGUGUAGAAGGCGGACCUA
[1]
  apparent Kd: 22.5 nM
[2]
  apparent Kd: 53.9 nM

## GUUUCGUGAGGAUAUGUGGCUUCGAUCGUGCGAUCGAGGCUACAGAAGGCACAUGAGGAUCACCCAUGUUCCUC
[1]
  apparent Kd: 45.2 nM
[2]
  apparent Kd: 612 nM

## GUUUCUAUAAGUUAUAAUUAACAGUCAGAAGGUGAUACUACGACAUGAGGAUCACCCAUGUAAUUCAAGGAUAUGAACUUAAUC
[3]
  apparent Kd: 1120 nM
[4]
  apparent Kd: 539 nM

## GUUUGACAUGAGGAUCACCCAUGUAAGGAUAUACGAGUAGCUGCUAGGUAGUUAGUAUGUAGAAGGUGCGUGUU
[1]
  apparent Kd: 65.7 nM
[2]
  apparent Kd: 62.6 nM

## GUUUGAUUGUAGAAGGUACUUAAUACUCAUGUUACAUGAGGAUCACCCAUGUUUCUACAUUAUUGUAAGGAUAUACAUAACUCA
[3]
  apparent Kd: 259 nM
[4]
  apparent Kd: 48.6 nM

## GUUUUUCCUCAUGUACAUGAGGAACAUGAGGAUCACCCAUGUAGAAGGAUUUCCCUUAAAUUAAAAUAGGAUAUACAUAUAUUU
[1]
  apparent Kd: 88.6 nM
[2]
  apparent Kd: 58.9 nM

## UAAAAGCAAGGAUAUACAUGAGGAUCACCCAUGUGAGGCUAAGUCUGCCAUGGCUCAGGUAGAAGGUGCGUCGA
[1]
  apparent Kd: 51.3 nM
[2]
  apparent Kd: 241 nM

## UAAAAGCUAGGAUAUACAUGAGGAUCACCCAUGUCACGGGUCCACUCAUCCUAUACGUGUAGAAGGAGCGACCC
[2]
  apparent Kd: 19.2 nM

## UAAAGUUAAGGAGGAUAUUACAUGAGGAUCACCCAUGUAAUGGGCUCGGUGUAAGAAGGCCUUGAGUCGAAGUUUCGGAUGAGG
[1]
  apparent Kd: 9.55 nM
[2]
  apparent Kd: 21.4 nM

## UAAAUCAAGUCAGGAUAUCGUGCGGUUGGUCGUUACAUGAGGAUCACCCAUGUCUUCCGUUAGCUCGAGAAGGGACGUGAGCCC
[3]
  apparent Kd: 40 nM
[4]
  apparent Kd: 11.5 nM

## UAAAUCUAGUAAGGAUAUACACGAGAUUCAAGUGUAGAAGGUACUUACAUGAGGAUCACCCAUGUAUACAUGGAUAAUAGAUAU
[3]
  apparent Kd: 234 nM
[4]
  apparent Kd: 109 nM

## UAAAUUCGAAACAUGAGGAUCACCCAUGUGUUGUGGUUUAUAUAGGAUAUGUGGAUACUUUUUUGACAGAAGGAUGAUGGUACU
[3]
  apparent Kd: 13.2 nM
[4]
  apparent Kd: 10.9 nM

## UAAAUUUACAAGAAGGCUAACAUGAGGAUCACCCAUGUUGUACAUGGAUAUAGAGGAUAUUGCUAAUAAUUAUUUAUCAUAAUU
[1]
  apparent Kd: 24.2 nM
[2]
  apparent Kd: 19.5 nM

## UAACAUGUCCGAGGAUAUCUGGAAACAUUUUCAAGAGAAGGCGGACAUGAGGAUCACCCAUGUCUCUCCUCAUCAACUACAAAU
[1]
  apparent Kd: 8.61 nM
[2]
  apparent Kd: 57.5 nM

## UAAGAGUGAGGAUAUACGUCGCUGGUCCGGAUGGACGCAUGACAUGAGGAUCACCCAUGUAGAAGGCACAAAAC
[1]
  apparent Kd: 35 nM
[2]
  apparent Kd: 130 nM

## UAAGAUUAUGUAGGAUAUGGUUAUCUAUGUCUAGUUACUAGACAUAGAUAACCAGAAGGACAUGAGGAUCACCCAUGUUGAAUG
[1]
  apparent Kd: 10.3 nM
[2]
  apparent Kd: 44.4 nM

## UAAGUCGGAGAUAAUAAUGAUUACAUGAGGAUCACCCAUGUAUAGGAUAUCGUCAGGAAUACUGACGAGAAGGAUACAACCGAC
[1]
  apparent Kd: 17.9 nM
[2]
  apparent Kd: 25.8 nM

## UAAGUUGAGGAGAAGGGAGCACAUGAGGAUCACCCAUGUGGUUCUUUGUGCUCAGGAUAUCCAUGGAGCGCCGACGCGUUCCCG
[1]
  apparent Kd: 89.2 nM
[2]
  apparent Kd: 15.6 nM

## UAAGUUUAGGUAGGAUAUACUUUAAAUUUCUCUAUCCAUACAUGAGGAUCACCCAUGUUUACAUUGUAGAAGGACCACUAUGUU
[1]
  apparent Kd: 24.6 nM
[2]
  apparent Kd: 20.4 nM

## UAAGUUUUGGUAGGAUAUACUUUAAAUUUCUCUAUCCAUACAUGAGGAUCACCCAUGUUUACAUUGUAGAAGGACCACUAUGUU
[1]
  apparent Kd: 24.6 nM
[2]
  apparent Kd: 19.7 nM

## UAAUAAAGUGUGAGGAUAUGCUGGUCCUUGGAUCAGCAGAAGGCACAUGAGGAUCACCCAUGUAAUAUAUAUAU
[1]
  apparent Kd: 87.7 nM
[2]
  apparent Kd: 223 nM

## UAAUAUCUGUAGGAUAUCGGUGGAGCACACGUAUGAGAAGGGCAGACAUGAGGAUCACCCAUGUAUAGGGUCCG
[1]
  apparent Kd: 26.8 nM
[2]
  apparent Kd: 41 nM

## UAAUAUUUAUGAUAUUAUUACAGUAGAAGGCUAUACAUGUGGAUACAUGAGGAUCACCCAUGUAUAGAGGAUAUAUACAUAUAU
[1]
  apparent Kd: 964 nM
[2]
  apparent Kd: 351 nM

## UAAUCUCAGAUAGGAUAUAUAGGAUAACUUAAGACCUAACAUGAGGAUCACCCAUGUGAUUAUUCGUAGAAGGAUCAUUGAACC
[3]
  apparent Kd: 206 nM
[4]
  apparent Kd: 217 nM

## UAAUGACAUGUAGGAUAUCGAGGCCUAUGGCCUCGAGAAGGACAUGAGGAUCACCCAUGUAUUCCGAAUGAAUCAAAUAAUAAA
[1]
  apparent Kd: 15.6 nM
[2]
  apparent Kd: 30.8 nM

## UAAUUGUGAGGAUAUUCGUAGUACACGGAGACGUGUAUUACGGAGAAGGCACAUGAGGAUCACCCAUGUUCCUU
[1]
  apparent Kd: 18.2 nM
[2]
  apparent Kd: 89.4 nM

## UACAGCGUAGAUAAUAAUGAAUACAUGAGGAUCACCCAUGUAUAGGAUAUGCAGUGGAAUACACUGCAGAAGGAUACAUCGCUG
[1]
  apparent Kd: 16.4 nM
[2]
  apparent Kd: 23 nM

## UACAUGAGGAUCACCCAUGUUUUGUCGUGUAUGGUAUUUAUCUAGGAUAUCAAUGAAUUUAUUUAUGAGAAGGAGAAUAUUAAU
[1]
  apparent Kd: 40 nM
[2]
  apparent Kd: 37.5 nM

## UACCCUUGUGAGAAGGCGCCGCAGAUUUUACGGCGAGGAUAUCACAUGAGGAUCACCCAUGUUCCUGAGCCUACAAGUGUGGGC
[1]
  apparent Kd: 338 nM
[2]
  apparent Kd: 313 nM

## UACUAUAAGGAGGAUAUCGUAUCGGAGACGAUACGAGAAGGCUUAACAUGAGGAUCACCCAUGUUCUUCAAUAU
[1]
  apparent Kd: 15.3 nM
[2]
  apparent Kd: 18.3 nM

## UACUUGUCAGGAUAUCUUACAUUUGCAUUAUAGCAACUCUUGGAGAAGGGACAUGAGGAUCACCCAUGUUUGGU
[1]
  apparent Kd: 70.8 nM
[2]
  apparent Kd: 317 nM

## UAGAAACAUGAGGAUCACCCAUGUGGGUUAAACACAGGAUAUCACGCCAAAAGAAAAGCGUGAGAAGGGUGACCGA
[3]
  apparent Kd: 86.4 nM
[4]
  apparent Kd: 717 nM

## UAGAAAGAUUAAUAUGAUUACAUGAGGAUCACCCAUGUAUAUAAGGAUAUCGACGUCAAUGACGUCGAGAAGGUAUAUACAUAA
[1]
  apparent Kd: 66.3 nM
[2]
  apparent Kd: 198 nM

## UAGAUGGGAGGAUAUGCAUAGAUACAGAUUCGUGUAGUGCUACAUGAGGAUCACCCAUGUAGAAGGCCCGUCUU
[1]
  apparent Kd: 14.8 nM
[2]
  apparent Kd: 37.6 nM

## UAGCUCGUGUGAGGAUAUGCCGCCGUUUCGGCUGCAGAAGGUGCUACGUUACAUGAGGAUCACCCAUGUCUCUGUUGUUUCGUC
[3]
  apparent Kd: 32.5 nM
[4]
  apparent Kd: 30.5 nM

## UAGGACUACGUAGGAUAUUAAAUCAUGUACUACAUGAGGAUCACCCAUGUUAAUUUAACAUCAGCUGAGAAGGACGUGGUAAAU
[3]
  apparent Kd: 120 nM
[4]
  apparent Kd: 58.5 nM

## UAGGAGUACGUAGGAUAUGUAGGAUAUUCCUACAUGAGGAUCACCCAUGUAUGCAUGGAAGAAGGACAGAAGGACGUGCUCCUU
[3]
  apparent Kd: 200 nM
[4]
  apparent Kd: 13.2 nM

## UAGGAGUCAGGAUAUGCGAGAGAUUGAAGUAUGGGAUGUGAGCAGAAGGGACAUGAGGAUCACCCAUGUAUGGA
[1]
  apparent Kd: 167 nM
[2]
  apparent Kd: 150 nM

## UAGGGAGGAGGGAGGGAGACAUGAGGAUCACCCAUGUAAUGUCAGGAUAUUCUCAUAUUAUAUUAGGAGAAGGGAUACAUAUCU
[1]
  apparent Kd: 49.7 nM
[2]
  apparent Kd: 24.7 nM

## UAGUAUAAGGGCAUUACACAUGAGGAUCACCCAUGUACGUUAGAGGAUAUGCAUUACAGUCGAACGUAGAAGGUUAGAGAAGGG
[1]
  apparent Kd: 168 nM
[2]
  apparent Kd: 157 nM

## UAGUAUUAACGAGGAUAUAAUAUGUUCAAUUUUUUAUAUUGUUUACAUGAGGAUCACCCAUGUUAUUAGAAGGCGUAUGGGAUU
[3]
  apparent Kd: 67.2 nM
[4]
  apparent Kd: 58.8 nM

## UAGUCGGUAGAUAAUAAUGAAUACAUGAGGAUCACCCAUGUAUAGGAUAUCGUCAGGAAUACUGACGAGAAGGAUACAUCCGAC
[1]
  apparent Kd: 16.1 nM
[2]
  apparent Kd: 18.4 nM

## UAUAAAUUAAAAGGAUAUUCAUACCGGAAACGGACAUGAGGAUCACCCAUGUGGCGAAAGCCUUGGGAGAAGGUAUUAAAUAAU
[3]
  apparent Kd: 268 nM
[4]
  apparent Kd: 263 nM

## UAUAACAUGAGGAUCACCCAUGUGGUCGUCGUGGCCCUGUGACAGGAUAUCGGAGUUGGAGCAUACGAGAAGGGUUACGCGGCC
[1]
  apparent Kd: 10.5 nM
[2]
  apparent Kd: 12.4 nM

## UAUAAGUCUCAUGUAACAUGAGGAUCACCCAUGUCAUAUUGUAGAAGGAUGAUAUUAUGUAUAUCAUAGGAUAUACUAUAAGAU
[1]
  apparent Kd: 21.2 nM
[2]
  apparent Kd: 23.3 nM

## UAUAUAUAGGCAGGAUAUACAUGAAUAUAUAUAAUAUAAUAUAAUGUAACAUGAGGAUCACCCAUGUAGAAGGGCCAAUAUAUA
[1]
  apparent Kd: 30.6 nM
[2]
  apparent Kd: 59.9 nM

## UAUAUAUAGGCAGGAUAUACAUGUAUAUAUAAUAUAUUAUAUAAUAUUACAUGAGGAUCACCCAUGUAGAAGGGCCAUAAUAUA
[1]
  apparent Kd: 48.3 nM
[2]
  apparent Kd: 66.9 nM

## UAUAUAUAGUAAGGAUAUGUAAUUACUUUAUAAACAGAAGGUACUGACAUGAGGAUCACCCAUGUUUUAGUGUGGGCAUGUAGA
[1]
  apparent Kd: 87 nM
[2]
  apparent Kd: 113 nM

## UAUAUAUAGUAAGGAUAUGUAAUUAUUUGAUAAACAGAAGGUACUGACAUGAGGAUCACCCAUGUUUUAGUGUGGGCAUGUAGA
[1]
  apparent Kd: 88.2 nM
[2]
  apparent Kd: 138 nM

## UAUAUAUAGUAAGGAUAUGUAUAUAUUAUAUAAACAGAAGGUACUGACAUGAGGAUCACCCAUGUUUUAGUGUGGGCAUGUAGA
[1]
  apparent Kd: 67.8 nM
[2]
  apparent Kd: 98.9 nM

## UAUAUAUAGUAAGGAUAUGUAUAUAUUUCAUAAACAGAAGGUACUGACAUGAGGAUCACCCAUGUUUUAGUGUGGGCAUGUAGA
[1]
  apparent Kd: 60.1 nM
[2]
  apparent Kd: 83.8 nM

## UAUAUAUAGUAAGGAUAUGUAUUAAUUUGAUAAACAGAAGGUACUGACAUGAGGAUCACCCAUGUUUUAGUGUGGGCAUGUAGA
[1]
  apparent Kd: 98.9 nM
[2]
  apparent Kd: 164 nM

## UAUAUAUAGUAAGGAUAUGUAUUAAUUUUAUUAACAGAAGGUACUGACAUGAGGAUCACCCAUGUUUUAGUGUGGGCAUGUAGA
[1]
  apparent Kd: 84.2 nM
[2]
  apparent Kd: 149 nM
